In ChEMBL document CHEMBL1148608, “Correlation of antifungal activity with fungal phospholipase inhibition using a series of bisquaternary ammonium salts” (J Med Chem, 2006):
Values after ≈ are worked out from the molar mass of the structure shown. Active and inactive are the calls of the source. The calls are words filed in the database; no cut-off is given here.

Tests used:
Cryptococcus neoformans = experiment: Antifungal activity against Cryptococcus neoformans ATCC 90112; format: functional
Candida albicans = experiment: Antifungal activity against Candida albicans ATCC 10231; format: functional
Phospholipase B = molecular target: T1, Phospholipase B (Cryptococcus neoformans, UniProt Q9P8P2); experiment: Inhibition of Cryptococcus neoformans H99 PLB1activity
T1 sequence (Q9P8P2 whole entry): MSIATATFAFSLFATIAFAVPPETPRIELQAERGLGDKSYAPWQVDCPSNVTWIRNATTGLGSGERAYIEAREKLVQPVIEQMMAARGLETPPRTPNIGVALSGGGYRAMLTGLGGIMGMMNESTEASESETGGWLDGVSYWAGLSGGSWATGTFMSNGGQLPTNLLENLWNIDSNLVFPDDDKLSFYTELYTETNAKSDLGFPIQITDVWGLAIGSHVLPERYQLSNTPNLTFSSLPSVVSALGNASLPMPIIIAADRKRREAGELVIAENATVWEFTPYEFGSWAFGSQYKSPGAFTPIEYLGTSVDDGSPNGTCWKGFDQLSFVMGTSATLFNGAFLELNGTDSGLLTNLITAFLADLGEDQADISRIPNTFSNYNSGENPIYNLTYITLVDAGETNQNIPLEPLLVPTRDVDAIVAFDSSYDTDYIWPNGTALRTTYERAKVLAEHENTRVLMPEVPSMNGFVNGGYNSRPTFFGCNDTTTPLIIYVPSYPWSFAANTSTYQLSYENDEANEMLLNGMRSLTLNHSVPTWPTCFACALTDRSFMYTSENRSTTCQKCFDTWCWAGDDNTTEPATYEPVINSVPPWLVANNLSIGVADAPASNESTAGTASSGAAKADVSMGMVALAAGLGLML
In short: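 Secreted enzyme from C. neoformans var. grubii H99 grown 72 h on SDA at 30 °C; cells washed and held 24 h at 37 °C in imidazole buffer pH 5.5, and the cell-free supernatant was used. Radiometric assay at 37 °C, pH 4.0 imidazole acetate, with 1 µg protein, 800 µM DPPC plus [14C]DPPC, for 22 min. Lipids were separated by TLC. Compounds at 0.25–250 µM in triplicate, with inhibition relative to the inhibitor-free control.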

RBCs [1] = experiment: Hemolytic activity as a measure of cytotoxicity against human red blood cells at 350 uM; format: functional, Erythrocyte
RBCs [2] = experiment: Hemolytic activity as a measure of cytotoxicity against human red blood cells at 175 uM; format: functional, Erythrocyte
RBCs [3] = experiment: Hemolytic activity as a measure of cytotoxicity against human red blood cells at 87.5 uM; format: functional, Erythrocyte
RBCs [4] = experiment: Hemolytic activity as a measure of cytotoxicity against human red blood cells at 35 uM; format: functional, Erythrocyte
RBCs [5] = experiment: Hemolytic activity as a measure of cytotoxicity against human red blood cells at 3.5 uM; format: functional, Erythrocyte
[6] = molecular target: Phospholipase A2, major isoenzyme (Sus scrofa) (UniProt P00592); experiment: Inhibition of porcine pancreatic PLA2 activity at 250 uM
Sequence of Phospholipase A2, major isoenzyme (Sus scrofa) (P00592 23-146 limits assumed): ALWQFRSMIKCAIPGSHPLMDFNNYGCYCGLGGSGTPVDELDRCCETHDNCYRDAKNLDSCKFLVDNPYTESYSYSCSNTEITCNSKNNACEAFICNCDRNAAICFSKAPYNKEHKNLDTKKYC
In short: (§1)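 Porcine pancreatic PLA2 was diluted in 10 mM Tris/HCl with 10 mM CaCl2, pH 8.2. It was run in the same radiometric assay as the fungal enzyme at 37 °C, using 800 µM DPPC with [14C]DPPC, for a 1 h reaction. Compounds were tested at 250, 25, 2.5 and 0.25 µM final, and inhibition was relative to the inhibitor-free control.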

[7] = molecular target: Phospholipase A2, major isoenzyme (Sus scrofa) (UniProt P00592); experiment: Inhibition of porcine pancreatic PLA2 activity at 25 uM and below; in short: as §1
Aspergillus flavus = experiment: Antifungal activity against Aspergillus flavus ATCC 204 304; format: functional
Lomentospora prolificans = experiment: Antifungal activity against Scedosporium prolificans 1-003-040; format: functional
Scedosporium boydii = experiment: Antifungal activity against Scedosporium apiospermum 1-003-056; format: functional
Aspergillus fumigatus = experiment: Antifungal activity against Aspergillus fumigatus ATCC 204 305; format: functional
Aspergillus terreus = experiment: Antifungal activity against Aspergillus terreus ATCC 03-232-378; format: functional
Fusarium solani = experiment: Antifungal activity against Fusarium solani 04-132-4207; format: functional
[8] = Cryptococcus neoformans, ATCC 90112, read-out: MIC
[9] = Candida albicans, ATCC 10231, read-out: MIC

Structure (SMILES)	MIC (Cryptococcus neoformans; [8])	MIC (Candida albicans; [9])	IC50 (Phospholipase B)	Activity (RBCs [1])	Activity (RBCs [2])	Activity (RBCs [3])	Activity (RBCs [4])	Activity (RBCs [5])	further results
CCCC[N+](CCCC)(CCCC)CCCCCCCCCCCC[N+](CCCC)(CCCC)CCCC [listing 1 of 2 here]	2.2 µM	5.5 µM							
C[N+]1(CCCCCCCCCCCC[N+]2(C)CCCC2)CCCC1	175 µM	175 µM	> 250 µM						
CCCCCCCC[N+](CCCCCCCC)(CCCCCCCC)CCCCCCCCCCCC[N+](CCCCCCCC)(CCCCCCCC)CCCCCCCC	35 µM	100 µM	> 250 µM						
C(CCCCCC[N+]12CCC(CC1)CC2)CCCCC[N+]12CCC(CC1)CC2	350 µM	≥ 350 µM	> 250 µM						
CCCC[P+](CCCC)(CCCC)CCCCCCCCCCCC[P+](CCCC)(CCCC)CCCC.[Br-].[Br-]	2.5 µM	8.8 µM	> 25 µM	15%	0%	0%	0%	0%	
C[N+](C)(C)CCCCCCCCCCCC[N+](C)(C)C.[Br-].[Br-]	175 µM	175 µM	> 250 µM	0%	0%	0%	0%	0%	inhibition [6]: inactive; inhibition [7]: inactive
CCCC[N+](CCCC)(CCCC)CCCCCCCCCCCC[N+](CCCC)(CCCC)CCCC.[Cl-].[Cl-]			10 µM	100%	5%	0%	0%	0%	MIC (Aspergillus flavus): 22 µM; MIC (Lomentospora prolificans): 5.5 µM; MIC (Scedosporium boydii): 2.8 µM; MIC (Cryptococcus neoformans): 2.2 µM; MIC (Candida albicans): 5.5 µM; MIC (Aspergillus fumigatus): 11 µM; MIC (Aspergillus terreus): 5.5 µM; MIC (Fusarium solani): 5.5 µM
CCCCC[N+](CCCCC)(CCCCC)CCCCCCCCCCCC[N+](CCCCC)(CCCCC)CCCCC.[Br-].[Br-]	5.5 µM	5.5 µM	3.5 µM	100%	5%	0%	0%	0%	inhibition [6]: 90%; inhibition [7]: inactive
CC(C)CC[N+](CCCCCCCCCCCC[N+](CCC(C)C)(CCC(C)C)CCC(C)C)(CCC(C)C)CCC(C)C.[Cl-].[Cl-]	4.4 µM	2.2 µM	> 7.5 µM	100%	30%	4%	0%	0%	inhibition [6]: 90%; inhibition [7]: inactive
CCC[N+](CCC)(CCC)CCCCCCCCCCCC[N+](CCC)(CCC)CCC	5.5 µM	10 µM	7 µM						
CCCC[N+](CCCC)(CCCC)CCCCCCCCCCCC[N+](CCCC)(CCCC)CCCC [listing 2 of 2 here]									inhibition [6]: 90%; inhibition [7]: inactive
C[C@@H]1[C@H](O)[C@@H](C)/C=C/C=C/C=C/C=C/C=C/C=C/C=C/[C@H](O[C@@H]2O[C@H](C)[C@@H](O)[C@H](N)[C@@H]2O)C[C@@H]2O[C@](O)(C[C@@H](O)C[C@@H](O)[C@H](O)CC[C@@H](O)C[C@@H](O)CC(=O)O[C@H]1C)C[C@H](O)[C@H]2C(=O)O [AMPHOTERICIN B]	0.54 µM (≈ 0.499 µg/mL)	0.54 µM (≈ 0.499 µg/mL)							MIC (Aspergillus flavus): 0.54 µM (≈ 0.499 µg/mL); MIC (Lomentospora prolificans): 4.3 µM (≈ 3.97 µg/mL); MIC (Scedosporium boydii): 0.54 µM (≈ 0.499 µg/mL); MIC (Aspergillus fumigatus): 0.54 µM (≈ 0.499 µg/mL); MIC (Aspergillus terreus): 1.1 µM (≈ 1.02 µg/mL); MIC (Fusarium solani): 0.27 µM (≈ 0.25 µg/mL)
CCCC[N+]1(CCCCCCCCCCCC[N+]2(CCCC)CCCC2)CCCC1.[Cl-].[Cl-]	88 µM	88 µM	> 250 µM	0%	0%	0%	0%	0%	
C[N+]1(CCCCCCCCCCCC[N+]2(C)CCOCC2)CCOCC1	44 µM	88 µM	> 250 µM						
C[N+](C)(C)CCCCCCCCCC[N+](C)(C)C.[Br-].[Br-] [DECAMETHONIUM BROMIDE]	≥ 350 µM	≥ 350 µM	> 250 µM	0%	0%	0%	0%	0%	
CC[N+](CC)(CC)CCCCCCCCCCCC[N+](CC)(CC)CC	11 µM	22 µM	> 250 µM						
CCCCCC[N+](CCCCCC)(CCCCCC)CCCCCCCCCCCC[N+](CCCCCC)(CCCCCC)CCCCCC	17.5 µM	8.8 µM	7.5 µM						inhibition [6]: 90%; inhibition [7]: inactive
